# Compound activity: PubChem, several laboratories
# An excerpt weighted towards active compounds, which were near 1.7% of everything screened.
# HNF4A DNA FP = change in binding of human HNF4A to DNA, primary screen, biochemical, fluorescence polarization, FITC-DNA; AID 1224865, 2016; activity change, % at 10 µM; Hepatocyte nuclear factor 4-alpha (Homo sapiens), P41235; 1 h; 360,000 compounds, 0.3% hits; in the data active means activity change above about 30%, passing the limit was not always enough
# Target sequence (P41235 whole entry, looked up): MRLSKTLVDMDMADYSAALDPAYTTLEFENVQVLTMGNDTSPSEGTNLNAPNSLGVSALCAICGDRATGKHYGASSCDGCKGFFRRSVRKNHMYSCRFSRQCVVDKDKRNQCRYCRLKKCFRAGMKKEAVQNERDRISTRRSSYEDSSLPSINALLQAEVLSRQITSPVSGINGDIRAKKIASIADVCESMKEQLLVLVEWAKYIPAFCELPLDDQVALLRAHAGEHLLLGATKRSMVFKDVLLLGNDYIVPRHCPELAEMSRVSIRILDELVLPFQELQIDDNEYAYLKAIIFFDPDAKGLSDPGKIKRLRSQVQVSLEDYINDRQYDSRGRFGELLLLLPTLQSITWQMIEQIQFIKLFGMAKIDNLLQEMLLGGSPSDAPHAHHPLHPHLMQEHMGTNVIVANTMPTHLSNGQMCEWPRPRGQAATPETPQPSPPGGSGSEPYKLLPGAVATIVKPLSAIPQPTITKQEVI
# CSN deneddyl inh = inhibitors of CSN-mediated cullin deneddylation, primary screen, biochemical, fluorescence polarization, uHTS. inhibition, % at 12.5 µM. AID 651999, 2013. Purified CSN, SCF-Nedd8-OG deneddylation. 360,000 compounds, 0.38% hits;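 active means pattern-corrected inhibition above about 35%, with an unprinted fluorescence ratio check between 0.5 and 1.5, limit read from the data, passing the limit was not always enough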
#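 Assay system: HEK293T-derived human Csn5 enzyme; quantity: 0.24 nM enzyme; medium: Tris/NaCl/DTT buffer, pH 7.5; also added: substrate SCFSkp2-Nedd8OG, 10 nM; doses: 12.5 µM compound; schedule: 90 min reaction at room temperature; signal: FP; read-out: % inhibition of substrate cleavage by Csn5; benchmarks: substrate-only high control, full reaction low control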
# IDE cell inh = human IDE inhibitors in live cells, primary screen, fluorescence polarization, HEK cells, FAbetaB substrate; FAbetaB cleavage; inhibition, % at 5.59 µM; 320,000 compounds, 0.41% hits; AID 434962, 2010;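 active means percent inhibition above the average of all tested compounds plus 3 SD, set per screening campaign, cut at about 16% in these data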;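 further: IDE supplied by intact live HEK cells; FP after avidin binding of uncleaved biotin substrate so inhibition keeps polarization high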
# IDE act = human IDE activators in live cells, primary screen, fluorescence polarization, HEK cells, FAbeta-B substrate; 340,000 compounds, 0.073% hits; activation, % at 5.96 µM; Insulin-degrading enzyme (Homo sapiens), P14735; FAbeta-B cleavage; 0% vehicle, 100% cell-free pure enzyme wells; AID 493087, 2011;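 active means activation above the mean of all tested compounds plus 3 SD, set per screening campaign, cut at about 17% in these data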
# Rpn11 inh = Rpn11 (PSMD14) deubiquitinase inhibitors, primary screen, biochemical, fluorescence polarization, uHTS; calls only at 20 µM; human 26S proteasome, Ub4-pepOG fluorescence polarization; 20S core pre-blocked with epoxomicin; AID 588493, 2011; 360,000 compounds, 0.59% hits; 26S proteasome non-ATPase regulatory subunit 14 (Homo sapiens), O00487;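 active means inhibition at 20 µM, scaled to each plate's controls, above about 33%, limit read from the data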
# TPT1 inh = Candida albicans TPT1 enzyme inhibitors, primary screen, biochemical, fluorescence polarization; AID 1962, 2009; 300,000 compounds, 0.81% hits; tRNA 2'-phosphotransferase TPT1 (Candida albicans SC5314); inhibition, % at 5 µM; recombinant caTPT1, FP RNA substrate dephosphorylation;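 active means inhibition above the mean of all tested compounds plus 3 SD, set per screening campaign, cut at about 24% in these data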
# TPT1 inh confirm = Candida albicans TPT1 inhibitors, confirmation, biochemical, fluorescence polarization, triplicate | AID 2149, 2009 | 2,400 compounds, 74% hits | inhibition, % at 5 µM | shares compounds with TPT1 inh | recombinant caTPT1, RNase T1 coupled;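 active means inhibition above the primary screen limit, the mean inhibition of all tested compounds plus 3 SD, cut at about 25% in these data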
# RNase T1 inh = RNase T1 inhibitors, counter-screen for TPT1 inhibitor project, biochemical, fluorescence polarization; shares compounds with TPT1 inh; RNase T1 cleavage, 1536-well; inhibition, % at 5 µM; 2,400 compounds, 83% hits; AID 2153, 2009;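 active means inhibition above the solvent-only control well mean plus 3 SD, limit set per screening run, cut at about 23% in these data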;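 further: inhibitors block cleavage so intact labeled substrate keeps polarization high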
# Target sequence (P00651 whole entry, looked up): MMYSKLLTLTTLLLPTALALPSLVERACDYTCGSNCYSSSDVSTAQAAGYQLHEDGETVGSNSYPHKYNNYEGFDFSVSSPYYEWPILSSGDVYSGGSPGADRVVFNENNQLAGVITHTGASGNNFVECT
# Numbers stand for hits; – = inactive; · = no result given; + = active, no number.
SMILES,HNF4A DNA FP,CSN deneddyl inh,IDE cell inh,IDE act,Rpn11 inh,TPT1 inh,TPT1 inh confirm,RNase T1 inh
O=C(CCn1c(=O)c2ccccc2n(CC(=O)NC2CCCC2)c1=O)NCc1ccco1,–,–,–,–,–,–,·,·
Oc1c(C=Nc2ccccc2)sc2ccccc12,37,–,–,–,·,100,127,130
COc1ccc(-c2ccc3c(N)c(C(=O)c4ccc(OC)c(OC)c4)sc3n2)cc1,–,–,–,–,–,54,60,70
Cc1ccc(C2C(C#N)=C(N)Oc3c2sc2ccccc32)o1 (configuration not stated),·,·,–,·,·,65,86,96
CC(/C=C1\SC(=S)N(CC(=O)O)C1=O)=C\c1ccccc1,–,–,–,–,–,–,·,·
COC(CNC(=O)C1CCCN1C(=O)OCc1ccccc1)OC (configuration not stated),–,–,–,–,–,43,–,–
COc1cc(/C=C2\CCC(C3CCCC3)C2=O)cc(OC)c1OC (configuration not stated),–,–,–,–,–,–,·,·
COc1ccc(-c2nc3ncnn3cc2C)cc1F,–,–,–,–,–,–,·,·
Cc1ccc(/C=C/c2nc3ccccc3s2)s1,–,–,–,–,–,42,43,54
COc1ccc(C(=O)N2CCN(c3cccc(Cl)c3)CC2)cc1,–,–,–,–,–,–,·,·
CCN(CC)c1ccc2cc(C(=O)Nc3ccccn3)c(=O)oc2c1,–,–,–,–,–,135,109,112
COc1cc2cc(/C=C/C(=O)c3ccco3)c(Cl)nc2cc1OC,–,–,–,–,·,32.9,46.6,55.9
CCc1c2c(nc3ccc(OC(=O)N4CCC(N5CCCCC5)CC4)cc13)-c1cc3c(c(=O)n1C2)COC(=O)[C@]3(O)CC,·,–,–,–,–,–,·,·
Cc1cccc(C)c1NC(=O)CS(=O)CC(=O)Nc1ccc(N2CCOCC2)cc1 (configuration not stated),–,–,–,–,–,–,·,·
COc1ccc(-c2nc3cc(C)c(Br)c(C)n3c2Cc2cccc(F)c2)cc1OC,–,–,·,·,–,·,·,·
N#Cc1c(N)n(CCNC(=O)c2cccs2)c2nc3ccccc3nc12,–,–,–,–,–,63,45,59
O=C1CSC(=S)N1/N=C/c1cc(Br)c(O)c(Br)c1,–,–,132.6,–,·,81.7,75.0,83.7
N#Cc1ccsc1NC(=O)c1cccc(-n2cnnn2)c1,42,38,–,–,·,48,51,64
COc1cc(C)ccc1OCCCOc1ccccc1Br,–,–,–,–,–,–,·,·
COc1nc(N)nc2nc[nH]c12,–,–,–,–,–,–,·,·
O=C1CCCC/C1=C\Nc1ccc(S(=O)(=O)Nc2cnc3ccccc3n2)cc1,–,–,–,–,·,55,33,45
CCN(CC)c1ccc2cc(/C(N)=N/NC(=O)c3cccs3)c(=O)oc2c1,·,·,–,·,·,87,108,112
CCOC(=O)N1CCN(c2cc(NCCC(=O)O)c3c4c(onc24)-c2ccccc2C3=O)CC1,–,–,–,–,·,136.9,185.3,151.9
Cc1ccc(OCCNC(=O)c2cccc(S(=O)(=O)NCc3ccccc3)c2)cc1,–,–,·,–,–,·,·,·
CN1/C(=C\C=C(/C#N)C(=O)Nc2ccc(Cl)cc2)C(C)(C)c2ccccc21,–,–,–,–,–,112.1,35.5,51.9
SMILES,HNF4A DNA FP,CSN deneddyl inh,IDE cell inh,IDE act,Rpn11 inh,TPT1 inh,TPT1 inh confirm,RNase T1 inh
COc1ccccc1/C=C/C1=NC(=C\C=C/c2ccccc2)/C(=O)O1,–,–,–,–,–,74,119,122
O=C(COc1coc(CN2CCCc3ccccc32)cc1=O)Nc1ccc([N+](=O)[O-])cc1,–,–,–,–,–,32,–,–
CCN(Cc1ccccc1)c1ccc(/C=C(\C#N)c2ccccn2)cc1,–,–,–,–,–,67.4,45.7,49.9
COc1ccc(NC(=O)Nc2c(C)noc2-c2ccccc2)cc1,–,–,–,–,–,42,–,–
CCOc1ccc(-c2cccc(NS(=O)(=O)c3cc([N+](=O)[O-])ccc3Cl)c2)nn1,–,–,–,–,–,–,·,·
CCCn1c(N)c(N(CCOC)C(=O)c2cccc(Cl)c2)c(=O)[nH]c1=O,–,–,–,–,–,–,·,·
COC(=O)c1ccc(-n2c(CCC(=O)O)ccc2-c2ccc(C)cc2)cc1,–,–,–,–,–,–,·,·
N#CCc1nc(C(c2ccccc2)c2ccccc2)no1,–,–,–,–,·,25,–,28
Nc1ccc2c(c1)Cc1cc([N+](=O)[O-])ccc1-2,37,–,–,–,–,53,56,65
CC(NC(=O)CSc1ccc(S(=O)(=O)N2CCOCC2)cn1)c1ccc(Cl)cc1Cl (configuration not stated),–,–,·,–,–,·,·,·
CCc1ccc(C(=O)NNc2cc(Cl)cc(Cl)c2)cc1,–,–,–,–,–,–,·,·
Nc1nc(SCc2ccc(F)cc2)n[nH]1,–,–,–,–,–,–,·,·
Cc1ccsc1/C=C1\Oc2cc(O)ccc2C1=O,–,–,·,·,–,·,·,·
C=CCOc1ccc(/C=C2\C(=N)N3N=C(S(=O)(=O)CC)SC3=NC2=O)cc1OC,–,–,–,–,–,–,·,·
CCC(Oc1ccc(C)c(C)c1)C(=O)O (configuration not stated),–,–,–,–,–,–,·,·
O=C(CN1CCN(c2ccccn2)CC1)Nc1cccc(S(=O)(=O)N2CCOCC2)c1,–,–,–,–,–,–,·,·
O=c1c2c3c(sc2ncn1Cc1ccc(F)cc1)CCC3,–,–,–,–,–,27,26,34
Cc1cc2oc(=O)cc(CN3CCCc4ccccc43)c2cc1C,–,–,–,–,·,48.4,43.3,53.1
O=C1NC(=Nc2ccc(O)cc2)S/C1=C/c1ccco1,–,–,–,–,–,–,·,·
CN(C)c1ccc(-c2cccc(C3CC=CC4C3C(=O)N(Cc3ccccc3)C4c3ccc4ccccc4c3)c2)cc1 (configuration not stated),–,–,–,–,–,–,·,·
